In ChEMBL document CHEMBL1212904, “Discovery of pyrrole-indoline-2-ones as Aurora kinase inhibitors with a different inhibition profile” (J Med Chem, 2010):
Calls of active or inactive are those of the source. The calls are words filed in the database; no cut-off is given here.

Legend:
[1] = target: T1, Vascular endothelial growth factor receptor 2 (Homo sapiens, UniProt P35968); assay: Inhibition of VEGFR2 at 1 uM by radiometric method
[2] = target: PI3-kinase p110-alpha/p85-alpha (Homo sapiens) (UniProt P27986+P42336); assay: Inhibition of PI3K (p110alpha/p85-alpha) at 1 uM by radiometric method; type: protein-complex assay
[3] = system: Serine/threonine-protein kinase B-raf (Homo sapiens), P15056 [V600E]; assay: Inhibition of b-Raf V600E mutant at 1 uM by radiometric method
[4] = target: Tyrosine-protein kinase ABL1 (Homo sapiens) (UniProt P00519); assay: Inhibition of ABL1 at 1 uM by radiometric method
[5] = target: T2, Platelet-derived growth factor receptor beta (Homo sapiens, UniProt P09619); assay: Inhibition of PDGFRbeta at 1 uM by radiometric method
[6] = target: Mitogen-activated protein kinase 14 (Homo sapiens) (UniProt Q16539); assay: Inhibition of MAPK14 at 1 uM by radiometric method
[7] = target: Tyrosine-protein kinase JAK2 (Homo sapiens) (UniProt O60674); assay: Inhibition of JAK2 at 1 uM by radiometric method
[8] = target: Mitogen-activated protein kinase kinase kinase kinase 5 (Homo sapiens) (UniProt Q9Y4K4); assay: Inhibition of MAP4K5 at 1 uM by KINOMEscan binding assay
[9] = target: T3, Aurora kinase A (Homo sapiens) (UniProt O14965); assay: Inhibition of aurora A in human HCT116 cells assessed as reduction of phosphorylated aurora A at Thr288 level measured at 1.25 to 40 uM after 3 hrs by Western blot analysis; type: cell-based; conditions: HCT-116
T3 sequence (whole entry): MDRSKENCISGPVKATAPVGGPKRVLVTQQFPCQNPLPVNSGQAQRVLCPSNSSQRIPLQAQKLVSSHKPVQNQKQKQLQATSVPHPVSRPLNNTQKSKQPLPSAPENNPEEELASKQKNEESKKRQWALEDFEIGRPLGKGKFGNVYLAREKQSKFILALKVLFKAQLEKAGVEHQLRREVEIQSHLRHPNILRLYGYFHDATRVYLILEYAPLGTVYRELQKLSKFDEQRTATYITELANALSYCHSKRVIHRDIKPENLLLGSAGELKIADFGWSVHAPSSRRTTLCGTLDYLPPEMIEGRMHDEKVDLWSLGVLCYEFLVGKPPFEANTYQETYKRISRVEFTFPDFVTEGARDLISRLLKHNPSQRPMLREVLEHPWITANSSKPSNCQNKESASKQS
Procedure, shortened: (§1)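 HCT-116 cells were synchronized at G2/M with 200 ng/mL nocodazole for 17 h, then given inhibitor for a further 3.0 h. Cells were PBS-washed, boiled in 2× SDS sample buffer, and run on SDS-PAGE with immunoblotting. Rabbit antibodies detected pT288 Aurora A, total Aurora A, pS10 histone H3 and total H3; β-actin served as loading control.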

[10] = target: T3, Aurora kinase A (Homo sapiens); assay: Inhibition of aurora A in human HCT116 cells assessed as reduction of phosphorylated histone H3 at ser10 level measured at 10 uM after 3 hrs by Western blot analysis; type: cell-based; conditions: HCT-116; procedure, shortened: as §1
[11] = target: Tyrosine-protein kinase receptor UFO (Homo sapiens) (UniProt P30530); assay: Inhibition of AXL at 1 uM by KINOMEscan binding assay
[12] = target: Serine/threonine-protein kinase Chk1 (Homo sapiens) (UniProt O14757); assay: Inhibition of CHK1 at 1 uM by radiometric method
HCT-116 [13] = assay: Antiproliferative activity against human HCT116 cells after 72 hrs by cell titer 96 assay; type: functional, cell-based; conditions: HCT-116, 72 h
[14] = target: T2, Platelet-derived growth factor receptor beta; assay: Inhibition of PDGFRbeta by radiometric method
[15] = target: Tyrosine-protein kinase Lck (Homo sapiens) (UniProt P06239); assay: Inhibition of LCK at 1 uM by KINOMEscan binding assay
HCT-116 [16] = assay: Antiproliferative activity against human HCT116 cells after 72 hrs by [3H]thymidine incorporation assay; type: functional, cell-based
[17] = target: Serine/threonine-protein kinase B-raf (Homo sapiens) (UniProt P15056); assay: Inhibition of b-Raf at 1 uM by radiometric method
[18] = target: High affinity nerve growth factor receptor (Homo sapiens) (UniProt P04629); assay: Inhibition of TRK at 1 uM by KINOMEscan binding assay
HeLa = assay: Antiproliferative activity against human HeLa cells after 72 hrs by cell titer 96 assay; type: functional, cell-based
HCT-116 [19] = assay: Cell cycle arrest in human HCT116 cells assessed as increase of tetraploid 4N DNA at 4 uM after 24 hrs by flow cytometry; type: functional, cell-based
Procedure, shortened: (§2)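 HCT-116 cells exposed to 4 μM for 24 h, then trypsinized, PBS-washed, fixed in ice-cold 70% ethanol at -20 °C overnight. Cells were washed twice in PBS and stained 30 min in PBS with 2 μg/mL RNase A and 5 μg/mL propidium iodide. DNA content was read by flow cytometry to score 4 N and ≥8 N populations.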

Aurora kinase B = Aurora kinase B (Homo sapiens, UniProt Q96GD4); assay: Inhibition of recombinant aurora B
[20] = target: T1, Vascular endothelial growth factor receptor 2; assay: Inhibition of VEGFR2 by radiometric method
HCT-116 [21] = assay: Cell cycle arrest in human HCT116 cells assessed as increase of multinucleated octoploid 8 N DNA at 4 uM after 24 hrs by flow cytometry; type: functional, cell-based; procedure, shortened: as §2
Aurora kinase A = target: T4, Aurora kinase A (Homo sapiens, UniProt O14965); assay: Inhibition of recombinant aurora A
T4 sequence (O14965 whole entry): T3 sequence (whole entry)

[22] = target: Receptor-type tyrosine-protein kinase FLT3 (Homo sapiens, UniProt P36888); assay: Inhibition of FLT3 by radiometric method

T1 sequence (P35968 whole entry): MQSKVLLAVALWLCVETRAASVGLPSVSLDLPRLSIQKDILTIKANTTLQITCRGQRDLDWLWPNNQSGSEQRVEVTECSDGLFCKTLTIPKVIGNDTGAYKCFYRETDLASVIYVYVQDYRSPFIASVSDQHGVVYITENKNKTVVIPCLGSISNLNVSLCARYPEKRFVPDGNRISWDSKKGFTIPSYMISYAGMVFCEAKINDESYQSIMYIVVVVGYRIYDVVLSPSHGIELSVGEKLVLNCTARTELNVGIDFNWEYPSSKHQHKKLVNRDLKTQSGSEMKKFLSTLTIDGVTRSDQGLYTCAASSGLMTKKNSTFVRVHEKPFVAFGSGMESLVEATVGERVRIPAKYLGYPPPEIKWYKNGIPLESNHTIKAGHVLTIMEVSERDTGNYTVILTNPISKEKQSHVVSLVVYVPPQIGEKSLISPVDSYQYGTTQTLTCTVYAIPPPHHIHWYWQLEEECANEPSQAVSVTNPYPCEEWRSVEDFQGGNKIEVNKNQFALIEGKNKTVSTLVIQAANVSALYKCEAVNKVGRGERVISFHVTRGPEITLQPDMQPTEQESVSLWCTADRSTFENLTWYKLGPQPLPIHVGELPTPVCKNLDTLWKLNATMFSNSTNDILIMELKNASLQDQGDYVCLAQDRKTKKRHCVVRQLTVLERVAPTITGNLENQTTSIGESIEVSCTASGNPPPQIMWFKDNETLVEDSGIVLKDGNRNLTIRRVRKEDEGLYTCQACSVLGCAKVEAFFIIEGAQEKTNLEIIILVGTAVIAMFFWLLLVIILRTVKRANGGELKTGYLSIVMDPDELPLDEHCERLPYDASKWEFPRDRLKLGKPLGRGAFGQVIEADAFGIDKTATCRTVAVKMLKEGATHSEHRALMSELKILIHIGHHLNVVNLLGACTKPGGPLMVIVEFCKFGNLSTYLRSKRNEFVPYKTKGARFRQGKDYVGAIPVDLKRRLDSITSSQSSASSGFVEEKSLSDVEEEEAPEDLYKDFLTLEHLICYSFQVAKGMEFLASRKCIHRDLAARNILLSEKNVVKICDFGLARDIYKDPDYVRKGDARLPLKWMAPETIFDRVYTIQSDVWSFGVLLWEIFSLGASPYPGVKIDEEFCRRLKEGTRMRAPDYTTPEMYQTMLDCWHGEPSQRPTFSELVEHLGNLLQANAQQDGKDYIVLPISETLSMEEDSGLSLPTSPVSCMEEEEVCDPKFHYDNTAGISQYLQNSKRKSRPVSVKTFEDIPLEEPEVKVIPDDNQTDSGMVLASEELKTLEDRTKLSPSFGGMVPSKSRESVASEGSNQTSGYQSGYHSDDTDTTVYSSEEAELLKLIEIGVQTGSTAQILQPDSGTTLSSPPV
T2 sequence (P09619 whole entry): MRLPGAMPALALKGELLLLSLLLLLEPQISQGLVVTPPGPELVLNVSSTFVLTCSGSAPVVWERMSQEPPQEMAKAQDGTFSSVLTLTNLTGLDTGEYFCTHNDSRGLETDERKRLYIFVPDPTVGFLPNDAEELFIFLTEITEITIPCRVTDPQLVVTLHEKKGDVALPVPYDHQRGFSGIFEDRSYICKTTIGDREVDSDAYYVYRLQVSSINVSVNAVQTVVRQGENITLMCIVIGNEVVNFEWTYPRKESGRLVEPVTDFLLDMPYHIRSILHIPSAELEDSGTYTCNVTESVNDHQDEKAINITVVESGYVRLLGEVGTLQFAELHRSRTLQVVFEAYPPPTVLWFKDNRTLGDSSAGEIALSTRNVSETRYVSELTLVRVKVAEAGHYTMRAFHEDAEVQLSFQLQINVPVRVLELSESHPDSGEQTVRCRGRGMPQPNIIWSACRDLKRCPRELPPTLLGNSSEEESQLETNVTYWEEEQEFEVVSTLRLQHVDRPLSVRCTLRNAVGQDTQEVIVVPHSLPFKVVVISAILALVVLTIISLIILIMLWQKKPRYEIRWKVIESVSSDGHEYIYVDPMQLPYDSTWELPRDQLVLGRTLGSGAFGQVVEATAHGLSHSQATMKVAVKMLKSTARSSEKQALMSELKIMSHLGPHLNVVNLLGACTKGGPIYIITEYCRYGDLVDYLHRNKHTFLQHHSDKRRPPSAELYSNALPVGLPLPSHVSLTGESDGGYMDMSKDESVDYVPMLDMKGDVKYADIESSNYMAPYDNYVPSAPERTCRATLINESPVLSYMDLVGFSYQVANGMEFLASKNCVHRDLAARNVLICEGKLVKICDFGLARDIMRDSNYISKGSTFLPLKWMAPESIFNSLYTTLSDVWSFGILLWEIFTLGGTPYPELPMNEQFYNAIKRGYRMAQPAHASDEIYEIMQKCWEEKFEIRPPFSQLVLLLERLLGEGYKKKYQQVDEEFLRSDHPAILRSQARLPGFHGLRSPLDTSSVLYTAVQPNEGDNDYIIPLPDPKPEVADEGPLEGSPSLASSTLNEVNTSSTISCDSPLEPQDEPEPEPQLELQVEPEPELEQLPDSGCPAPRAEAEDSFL
Sequence of Tyrosine-protein kinase receptor UFO (Homo sapiens) (P30530 whole entry): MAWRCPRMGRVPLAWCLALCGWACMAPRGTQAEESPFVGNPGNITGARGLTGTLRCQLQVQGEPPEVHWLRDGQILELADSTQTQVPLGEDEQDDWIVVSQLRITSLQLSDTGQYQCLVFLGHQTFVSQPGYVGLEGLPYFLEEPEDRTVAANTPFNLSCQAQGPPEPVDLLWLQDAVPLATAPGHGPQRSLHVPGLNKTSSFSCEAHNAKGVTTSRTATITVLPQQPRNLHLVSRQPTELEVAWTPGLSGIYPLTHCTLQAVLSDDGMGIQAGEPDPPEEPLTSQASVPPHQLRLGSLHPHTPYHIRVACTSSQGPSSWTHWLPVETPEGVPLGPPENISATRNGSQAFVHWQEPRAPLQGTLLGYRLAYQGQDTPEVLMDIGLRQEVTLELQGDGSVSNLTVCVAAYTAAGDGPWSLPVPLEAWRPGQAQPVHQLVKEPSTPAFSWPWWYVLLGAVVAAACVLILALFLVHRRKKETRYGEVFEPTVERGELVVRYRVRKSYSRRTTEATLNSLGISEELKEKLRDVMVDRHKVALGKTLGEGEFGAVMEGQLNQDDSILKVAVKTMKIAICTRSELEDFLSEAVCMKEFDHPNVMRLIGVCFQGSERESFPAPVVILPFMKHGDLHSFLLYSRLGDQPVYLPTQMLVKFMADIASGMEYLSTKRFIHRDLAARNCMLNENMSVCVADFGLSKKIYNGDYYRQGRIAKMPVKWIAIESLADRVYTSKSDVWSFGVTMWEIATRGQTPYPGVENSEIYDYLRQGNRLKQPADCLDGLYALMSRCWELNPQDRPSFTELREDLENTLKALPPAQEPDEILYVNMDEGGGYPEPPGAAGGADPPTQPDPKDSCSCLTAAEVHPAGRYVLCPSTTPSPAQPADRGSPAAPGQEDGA
Sequence of Tyrosine-protein kinase JAK2 (Homo sapiens) (O60674 whole entry): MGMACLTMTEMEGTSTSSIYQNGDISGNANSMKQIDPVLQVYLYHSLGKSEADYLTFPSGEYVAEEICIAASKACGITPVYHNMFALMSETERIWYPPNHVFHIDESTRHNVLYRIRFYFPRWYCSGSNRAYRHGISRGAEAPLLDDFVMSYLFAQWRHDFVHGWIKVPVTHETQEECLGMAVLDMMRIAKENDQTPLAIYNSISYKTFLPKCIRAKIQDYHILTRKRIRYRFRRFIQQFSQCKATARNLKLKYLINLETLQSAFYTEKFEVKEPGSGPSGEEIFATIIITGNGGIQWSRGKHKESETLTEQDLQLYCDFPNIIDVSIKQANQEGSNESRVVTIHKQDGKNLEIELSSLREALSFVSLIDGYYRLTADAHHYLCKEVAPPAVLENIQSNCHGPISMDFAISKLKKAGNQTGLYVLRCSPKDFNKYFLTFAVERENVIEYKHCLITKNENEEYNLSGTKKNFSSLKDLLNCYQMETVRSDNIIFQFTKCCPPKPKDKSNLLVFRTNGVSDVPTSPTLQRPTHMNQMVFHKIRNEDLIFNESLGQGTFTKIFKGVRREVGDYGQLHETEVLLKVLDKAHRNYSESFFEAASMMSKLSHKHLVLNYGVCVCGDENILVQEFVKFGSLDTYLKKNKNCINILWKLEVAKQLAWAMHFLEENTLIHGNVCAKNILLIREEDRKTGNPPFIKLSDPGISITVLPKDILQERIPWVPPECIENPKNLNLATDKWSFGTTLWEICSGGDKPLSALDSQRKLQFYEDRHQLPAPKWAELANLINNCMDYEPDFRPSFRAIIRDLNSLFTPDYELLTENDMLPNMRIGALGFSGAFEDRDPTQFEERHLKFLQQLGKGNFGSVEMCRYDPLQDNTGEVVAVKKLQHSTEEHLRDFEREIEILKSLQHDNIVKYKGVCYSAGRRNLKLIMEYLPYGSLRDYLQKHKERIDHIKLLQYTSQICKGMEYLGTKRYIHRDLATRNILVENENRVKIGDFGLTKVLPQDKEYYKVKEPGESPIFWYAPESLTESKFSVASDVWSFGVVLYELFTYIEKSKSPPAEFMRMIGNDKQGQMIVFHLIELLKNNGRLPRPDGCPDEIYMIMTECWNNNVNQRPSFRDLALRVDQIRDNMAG
Sequence of Mitogen-activated protein kinase 14 (Homo sapiens) (Q16539 whole entry): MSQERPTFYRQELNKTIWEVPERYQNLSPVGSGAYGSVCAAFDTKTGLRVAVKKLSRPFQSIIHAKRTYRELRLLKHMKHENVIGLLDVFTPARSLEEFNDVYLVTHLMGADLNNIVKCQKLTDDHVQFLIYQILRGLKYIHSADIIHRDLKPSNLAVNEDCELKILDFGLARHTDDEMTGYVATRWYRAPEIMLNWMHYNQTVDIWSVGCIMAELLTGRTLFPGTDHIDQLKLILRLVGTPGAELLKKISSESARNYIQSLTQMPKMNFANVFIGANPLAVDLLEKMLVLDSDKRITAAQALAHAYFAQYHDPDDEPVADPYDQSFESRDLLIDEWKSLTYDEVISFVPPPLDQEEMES

inhibition [1] | inhibition [2] | inhibition [3] | inhibition [5] | inhibition [6] | inhibition [7] | residual activity [8] | inhibition [9] | inhibition [10] | residual activity [11] | inhibition [12] | IC50 (HCT-116 [13]) | IC50 [14] | residual activity [15] | inhibition [17] | residual activity [18] | Structure (SMILES) | further results
74% | 11% | 3% | 47% | 4% | 30% | < 10% | Active | Active | < 10% | 10% | 3.74 µM | > 1 µM | < 10% | -1% | < 10% | CCOC(=O)CCc1c(/C=C2\C(=O)Nc3ccc(NS(=O)(=O)c4ccccc4)cc32)[nH]c2c1C(=O)CCC2 | inhibition [4]: 31%; IC50 (HCT-116 [16]): 1.02 µM
51% | 5% | -4% | 70% | 11% | -3% | < 10% | inactive | Active | < 10% | 58% | 3.69 µM | < 1 µM | < 10% | 2% | < 10% | CN(C)CCCc1c(/C=C2\C(=O)Nc3ccc(NS(=O)(=O)c4ccccc4)cc32)[nH]c2c1C(=O)CCC2 | IC50 (HeLa): 7.8 µM; Activity (HCT-116 [19]): Active; IC50 (Aurora kinase B): 0.235 µM; IC50 [20]: < 1 µM; Activity (HCT-116 [21]): Active; IC50 (Aurora kinase A): 2.19 µM; IC50 [22]: < 1 µM
